Active and inactive are the calls of the source. No cut-off for these calls is given here.
Assays:
[1] = system: Human immunodeficiency virus 2; assay: Antiviral activity against HIV2 ROD infected in human CEM cells assessed as inhibition of virus-induced cytopathicity; assay type: functional, organism-based; conditions: CCRF-CEM
Human alphaherpesvirus 2 = assay: Antiviral activity against Herpes simplex virus 2 infected in HEL cells assessed as inhibition of virus-induced cytopathicity; assay type: functional, organism-based
Human alphaherpesvirus 3 = assay: Antiviral activity against Varicella-Zoster virus infected in HEL cells assessed as inhibition of virus-induced cytopathicity; assay type: functional, organism-based
HeLa = assay: Cytostatic activity against human HeLa cells after 72 hrs by MTT assay; assay type: functional, cell-based
Procedure, shortened: (§1)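 Monolayer cells were grown in DMEM with 10% FBS, 2 mM L-glutamine, penicillin and streptomycin at 37 °C under 5% CO2. They were seeded on day 0 at 1 × 10⁴ to 3 × 10⁴ cells/ml and exposed to five 10-fold dilutions (10⁻⁸ to 10⁻⁴ M) for 72 h, with a solvent control. Read-out was MTT. Quadruplicates in three experiments (WI 38: one experiment). IC50 by linear regression of percentage-of-growth.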

Coxsackievirus B4 [2] = assay: Antiviral activity against Coxsackievirus B4 infected in african green monkey Vero cells assessed as inhibition of virus-induced cytopathicity; assay type: functional, organism-based
Procedure, shortened: (§2)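 Cells were infected with 100 CCID50 of virus for 2 h, then residual virus was removed. Medium with graded compound concentrations was added and cultures were kept 3 days at 37 °C. Cytopathogenicity was scored microscopically. EC50 is the concentration reducing virus-induced cytopathogenicity by 50%.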

Human alphaherpesvirus 1 = assay: Antiviral activity against Herpes simplex virus 1 infected in HEL cells assessed as inhibition of virus-induced cytopathicity; assay type: functional, organism-based
[3] = system: Vesicular stomatitis virus; assay: Antiviral activity against Vesicular stomatitis virus infected in human HeLa cells assessed as inhibition of virus-induced cytopathicity; assay type: functional, organism-based
Procedure, shortened: (§3)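 Cell cultures were exposed for 2 h to 100 CCID50 of virus, and residual virus was then removed. Infected cells were further incubated with medium containing varying compound concentrations for 3 days at 37 °C. Virus-induced cytopathogenicity was scored microscopically. EC50 is the concentration giving a 50% reduction of cytopathogenicity.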

[4] = system: Human immunodeficiency virus 1; assay: Antiviral activity against HIV1 3B infected in human CEM cells assessed as inhibition of virus-induced cytopathicity; assay type: functional, organism-based; conditions: CCRF-CEM
NCI-H460 = assay: Cytostatic activity against human H460 cells after 72 hrs by MTT assay; assay type: functional, cell-based; conditions: NCI-H460, 72 h; procedure, shortened: as §1
[5] = Cytostatic activity against human Molt4/C8 cells after 72 hrs by MTT assay; assay type: functional, cell-based; conditions: MOLT-4, 72 h
[6] = system: Respiratory syncytial virus; assay: Antiviral activity against Respiratory syncytial virus infected in human HeLa cells assessed as inhibition of virus-induced cytopathicity; assay type: functional, organism-based; procedure, shortened: as §2
MCF7 = assay: Cytostatic activity against human MCF7 cells after 72 hrs by MTT assay; assay type: functional, cell-based; conditions: MCF7, 72 h; procedure, shortened: as §1
[7] = system: Mammalian orthoreovirus 1; assay: Antiviral activity against Reovirus 1 infected in african green monkey Vero cells assessed as inhibition of virus-induced cytopathicity; assay type: functional, organism-based; procedure, shortened: as §2
Sindbis virus = assay: Antiviral activity against Sindbis virus infected in african green monkey Vero cells assessed as inhibition of virus-induced cytopathicity; assay type: functional, organism-based; procedure, shortened: as §2
Human respirovirus 3 = assay: Antiviral activity against Parainfluenza-3 virus infected in african green monkey Vero cells assessed as inhibition of virus-induced cytopathicity; assay type: functional, organism-based; procedure, shortened: as §2
L1210 = assay: Cytostatic activity against mouse L1210 cells after 48 hrs by MTT assay; assay type: functional, cell-based; conditions: L1210, 48 h
Punta Toro virus = assay: Antiviral activity against Punta Toro virus infected in african green monkey Vero cells assessed as inhibition of virus-induced cytopathicity; assay type: functional, organism-based; procedure, shortened: as §2
SW-620 = assay: Cytostatic activity against human SW620 cells after 72 hrs by MTT assay; assay type: functional, cell-based; conditions: SW-620, 72 h; procedure, shortened: as §1
Coxsackievirus B4 [8] = assay: Antiviral activity against Coxsackievirus B4 infected in human HeLa cells assessed as inhibition of virus-induced cytopathicity; assay type: functional, organism-based; procedure, shortened: as §2
Cytomegalovirus = assay: Antiviral activity against Cytomegalovirus infected in HEL cells assessed as inhibition of virus-induced cytopathicity; assay type: functional, organism-based
Procedure, shortened: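 Confluent HEL fibroblasts were infected with CMV strains Davis and AD-169 at 100 PFU per well for 2 h, then virus was removed. Graded concentrations were added in duplicate and cultures kept 7 days at 37 °C. Cytopathogenicity was scored microscopically after ethanol fixation and Giemsa staining. EC50 is the 50% reduction.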

CCRF-CEM = assay: Cytostatic activity against human CEM cells after 72 hrs by MTT assay; assay type: functional, cell-based
Vaccinia virus = assay: Antiviral activity against Vaccinia virus infected in HEL cells assessed as inhibition of virus-induced cytopathicity; assay type: functional, organism-based; conditions: Orthopoxvirus vaccinia; procedure, shortened: as §3
MIA PaCa-2 = assay: Cytostatic activity against human MIAPaCa2 cells after 72 hrs by MTT assay; assay type: functional, cell-based; conditions: MIA PaCa-2, 72 h; procedure, shortened: as §1
[9] = system: Vesicular stomatitis virus; assay: Antiviral activity against Vesicular stomatitis virus infected in HEL cells assessed as inhibition of virus-induced cytopathicity; assay type: functional, organism-based; procedure, shortened: as §3
[10] = Cytostatic activity against human WI38 cells after 72 hrs by MTT assay; assay type: ADME, cell-based; conditions: WI-38, 72 h; procedure, shortened: as §1

Row | Compound | Activity [1] | Activity (Human alphaherpesvirus 2) | Activity (Human alphaherpesvirus 3) | IC50 (HeLa) | Activity (Coxsackievirus B4 [2]) | Activity (Human alphaherpesvirus 1) | Activity [3] | Activity [4] | IC50 (NCI-H460) | IC50 [5] | Activity [6] | IC50 (MCF7) | Activity [7] | Activity (Sindbis virus) | Activity (Human respirovirus 3) | IC50 (L1210) | Activity (Punta Toro virus) | IC50 (SW-620) | Activity (Coxsackievirus B4 [8]) | Activity (Cytomegalovirus) | further results
1 | CC(C(=O)NCCCO)c1cccc(Oc2ccccc2)c1 (stereo not given) | inactive | inactive | inactive | > 100 µM | inactive | inactive | inactive | inactive | > 100 µM | 99 µM | inactive | > 100 µM | inactive | inactive | inactive | 230 µM | inactive | > 100 µM | inactive | inactive | IC50 (CCRF-CEM): 71 µM; Activity (Vaccinia virus): inactive; IC50 (MIA PaCa-2): > 100 µM; Activity [9]: inactive
2 | COC(=O)[C@H](C)NP(=O)(OCCCNC(=O)C(C)c1cccc(Oc2ccccc2)c1)Oc1ccc(Cl)cc1 (stereo not given in full) | inactive | inactive | inactive | 6 µM | inactive | inactive | inactive | inactive | 13 µM | 39 µM | inactive | 12 µM | inactive | inactive | inactive | 24 µM | inactive | 7 µM | inactive | inactive | IC50 [10]: 20 µM; IC50 (CCRF-CEM): 38 µM; Activity (Vaccinia virus): inactive; IC50 (MIA PaCa-2): 5 µM; Activity [9]: inactive
3 | CC(C)Cc1ccc(C(C)C(=O)NCCCO)cc1 (stereo not given) | inactive | inactive | inactive | > 100 µM | inactive | inactive | inactive | inactive | > 100 µM | 93 µM | inactive | > 100 µM | inactive | inactive | inactive | 213 µM | inactive | > 100 µM | inactive | inactive | IC50 (CCRF-CEM): 55 µM; Activity (Vaccinia virus): inactive; IC50 (MIA PaCa-2): ≥ 100 µM; Activity [9]: inactive
4 | O=C(Cc1ccccc1Nc1c(Cl)cccc1Cl)NCCCO | inactive | inactive | inactive | 46 µM | inactive | inactive | inactive | inactive | 68 µM | 215 µM | inactive | 39 µM | inactive | inactive | inactive | 200 µM | inactive | 36 µM | inactive | inactive | IC50 (CCRF-CEM): 212 µM; Activity (Vaccinia virus): inactive; IC50 (MIA PaCa-2): 54 µM; Activity [9]: inactive
5 | COc1ccc2c(c1)c(CC(=O)NCCCO)c(C)n2C(=O)c1ccc(Cl)cc1 | inactive | inactive | inactive | 26 µM | inactive | inactive | inactive | inactive | > 100 µM | 113 µM | inactive | 22 µM | inactive | inactive | inactive | 179 µM | inactive | 47 µM | inactive | inactive | IC50 (CCRF-CEM): 78 µM; Activity (Vaccinia virus): inactive; IC50 (MIA PaCa-2): 44 µM; Activity [9]: inactive
6 | CC(C(=O)NCCCO)c1cccc(C(=O)c2ccccc2)c1 (stereo not given) | inactive | inactive | inactive | > 100 µM | inactive | inactive | inactive | inactive | > 100 µM | 97 µM | inactive | > 100 µM | inactive | inactive | inactive | 273 µM | inactive | > 100 µM | inactive | inactive | IC50 (CCRF-CEM): 71 µM; Activity (Vaccinia virus): inactive; IC50 (MIA PaCa-2): > 100 µM; Activity [9]: inactive
